The full list was thinned out, with hits kept by preference.
697 NFkB inh = inhibitors of the PMA/ionomycin-induced NF-kB reporter in 697 B cells; 330,000 compounds, 0.33% hits; inhibition, % at 4 µM; 697 B-cell NF-kB luciferase reporter, 16 h; AID 435022; in the data active = inhibition above about 35%
XBP1 UPR activ = activators of adaptive arm of unfolded protein response (XBP1). activation, % at 20 µM. CHO-XBP1 luciferase reporter, IRE1-XBP1 UPR activation, luminescence; percent of tunicamycin response, DMSO as zero. AID 463104. 330,000 compounds, 0.33% hits;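 active = versus positive control, 20 µM dose yields 30% or more activation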
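Signal: luciferase luminescence; Assay system: CHO-XBP1 luciferase reporter cells; Amount: one thousand reporter cells per well; Dosing: 20 µM single concentration, DMSO 1%; Benchmarks: high control tunicamycin 10 µg/mL final, low control DMSO vehicle only; Schedule: 6 h compound exposure at 37 °C, 5% CO2; Evaluation: percent activation relative to tunicamycin reference.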
CHOP inh = inhibitors of CHOP induction in ER stress response; CHO-K1 CHOP-promoter luciferase, tunicamycin-induced, 15-18 h; inhibition, % at 10 µM; 220,000 compounds, 3.8% hits; AID 2732;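 active = compounds that reduced the stress-induced luciferase reporter signal by more than about 70% of percent inhibition, limit read from the data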
Jurkat NFkB inh = inhibitors of the PMA/ionomycin-induced NF-kB reporter in Jurkat cells | PMA/ionomycin-induced NF-kB luciferase reporter, luminescence | inhibition, % at 4 µM | 330,000 compounds, 0.53% hits | AID 435003; in the data active = inhibition above about 50%
UPR CHOP act = apoptotic UPR (CHOP) activation; activation, % at 10 µM; 330,000 compounds, 0.34% hits; AID 449763; CHO-CHOP luciferase reporter, luminescence; percent of tunicamycin response over DMSO baseline;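 active = at 10 µM dose, activation of 40% or more, normalized to positive control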
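Assay system: CHO cells with stable CHOP pathway luciferase reporter; Buffer or medium: F12 plus 10% serum; Times: 16-18 h cell attachment, then 6 h compound exposure, 37 °C; Signal: luciferase luminescence; Read-out basis: percent activation relative to tunicamycin control; Control set: tunicamycin high control, DMSO low control.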
Jurkat NFkB conf = inhibitors of the PMA/ionomycin-induced NF-kB reporter in Jurkat cells, retest. shares compounds with Jurkat NFkB inh. inhibition, % at 4 µM. AID 435020. 2,700 compounds, 27% hits. Jurkat NF-kB luciferase, 16 h;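 active = inhibition reaching about 45% at 4 µM in either replicate, limit read from the data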
A number is an active result; 0 = inactive; - = no result shown.

SMILES	697 NFkB inh	XBP1 UPR activ	CHOP inh	Jurkat NFkB inh	UPR CHOP act	Jurkat NFkB conf
CSc1ccc(Cl)c(C(=O)Nc2ccc(Cl)cn2)c1	0	0	0	0	0	-
COc1ccc(S(=O)(=O)n2nc(-c3ccc(Cl)cc3)cc2N)cc1OC	0	0	0	0	0	-
Cc1ccc(-n2c(C)cc(/C=c3/sc4nc5ccccc5n4c3=O)c2C)cc1	0	0	85	56	0	0
CN1/C(=C/C=C(/C#N)C(N)=O)C(C)(C)c2ccccc21	0	0	0	61	0	0
CN(C)CCCn1c2c(c(SCC(=O)Nc3cccc4ccccc34)nc1=O)CCCC2	0	0	-	0	0	-
CCN(CC)CCN1C(=O)C(=O)/C(=C(/O)c2ccc(S(=O)(=O)N3CCOCC3)cc2)C1c1ccc(C(C)(C)C)cc1 (configuration not stated)	0	0	-	0	0	-
Fc1ccccc1/C=N/NC(=S)Nc1ccc(Cl)cc1Cl	0	0	0	53	0	0
O=C(CNC(=O)c1cc2ccccc2o1)NCc1cccs1	0	0	0	0	0	-
Cc1ccc(C(=O)Nc2ccc(Cl)cc2C)c(Cl)c1	0	0	0	0	0	0
O=C(CSc1nccn1-c1ccccc1)Nc1ccc2c(c1)OCO2	0	0	0	0	0	-
O=C(N/N=C/C(Cl)=C\c1ccccc1)c1cccs1	0	0	0	0	0	0
O=C(NCc1cccnc1)c1ccc(Cn2c(=S)[nH]c3ccc(Br)cc3c2=O)cc1	0	0	0	0	0	-
CNC(=S)N(C)/N=C1/C(=O)N(Cc2c(Cl)cccc2Cl)c2ccccc21	0	0	-	0	0	-
CC(=NCCc1c(C)[nH]c2ccc(OC(F)(F)F)cc12)C1=C(O)CC(c2ccccc2)CC1=O (configuration not stated)	0	0	72	57	0	0
CCc1ccccc1NC(=O)CSc1nnc(-c2cc(C)[nH]n2)n1N	0	0	-	0	0	-
CN1CCC(NCCC(c2ccc(F)cc2)c2ccc(Cl)cc2)CC1 (configuration not stated)	0	0	-	72	0	0
O=C(c1cc([N+](=O)[O-])cc([N+](=O)[O-])c1)N1CCOCC1	0	0	0	0	0	-
COC(=O)c1c(-c2ccc(SC)cc2)sc2ccc(OC)cc12	0	0	-	0	0	0
C/C(=N/NC(=O)CN1CCN(S(=O)(=O)c2ccc(Br)cc2)CC1)c1ccco1	0	0	0	0	0	-
CCCCCOc1ccc(C2C(C(C)=O)=C(C)Nc3ncnn32)cc1OC (configuration not stated)	0	0	0	0	0	-
CSC(=NC#N)N1CCN(c2ccc(Cl)cc2)CC1	0	0	0	0	0	-
Cc1cc(OCC(=O)N(Cc2cccs2)C2CCS(=O)(=O)C2)ccc1Cl (configuration not stated)	0	0	-	0	0	-
Cn1nc(-c2ccccn2)nc2c(=O)n(C)c(=O)nc1-2	0	0	107	56	0	95
N#C/C(=C\c1ccc(OCc2ccc(C(=O)O)cc2)cc1)C(=O)N1CCOCC1	0	0	82	66	0	60
COc1cc(C2C(C#N)=C(N)Oc3cc4c(cc32)OCO4)cc(OC)c1OC (configuration not stated)	0	0	0	77	0	0
SMILES	697 NFkB inh	XBP1 UPR activ	CHOP inh	Jurkat NFkB inh	UPR CHOP act	Jurkat NFkB conf
Cc1ccc(-c2nn3c(C)nnc3s2)cc1NC(=O)c1ccc(-c2cccc(Cl)c2)o1	0	0	0	0	0	-
O=C1/C(=C/c2cccnc2)CC/C1=C\c1cccnc1	0	0	0	0	0	-
COc1cc(NC(=O)c2ccno2)cc(C(=O)Nc2cccc(C(F)(F)F)c2)c1	0	0	0	0	0	-
CCn1c(CC(=O)Nc2ccc(C)c(Cl)c2)nnc1SCc1ccc(Cl)c(Cl)c1	0	0	0	0	0	-
Cc1cc(C)cc(NS(=O)(=O)c2ccc(NC(=O)C3CCCCC3C(=O)O)cc2)c1 (configuration not stated)	0	0	0	0	0	-
CCCCN(C(=O)c1c(-c2ccccc2)noc1C)c1c(N)n(CCC)c(=O)[nH]c1=O	0	0	-	0	0	-
Cc1cc(C(=O)CSc2ncnc3ccccc23)c(C)n1C1CC1	0	0	-	0	0	-
Cc1cc(C)nc(/N=C(\N)Nc2ccc(OCc3ccccc3)cc2)n1	0	0	0	51	0	0
COc1ccc2nc(C)cc(N/N=C/c3ccc(F)cc3)c2c1	0	0	-	98	0	89
Cc1ccc(Nc2nc(N)nc(CCl)n2)c(C)c1	0	0	0	90	0	0
COc1cccc(NC(=O)c2ccccc2)c1	0	0	-	0	0	-
CCOC(=O)C(C)Oc1cccc2c(=O)n(CC(=O)NCc3ccco3)ccc12 (configuration not stated)	0	0	-	57	0	0
COc1ccc(NC(=O)CN2CCC(NC(=O)c3ccco3)CC2)c([N+](=O)[O-])c1	0	0	-	0	0	-
CN1CCN(C(=O)CSc2nc(-c3cccs3)ccc2C#N)CC1	0	0	0	0	0	-
Cc1ccc(N=CC2=C(O)CC(C)(C)CC2=O)nc1	0	0	0	0	0	-
CCN1/C(=C/c2ccc3cc(C)cc(C)c3[n+]2CC)Sc2cc(C)ccc21	-	-	0	-	-	-
CCN1CCN(c2ccc(S(=O)(=O)N3CCCCC3)cc2NC(=O)CC(C)c2ccccc2)CC1 (configuration not stated)	0	0	-	0	0	-
O=C1CC(c2cccc(Cl)c2)c2cc3c(cc2N1)CCC3 (configuration not stated)	0	0	86	56	0	0
COc1ccccc1-c1nc(-c2ccc(Br)o2)no1	0	0	73	0	0	0
COc1cccc(NC(=O)c2ccccc2Oc2ccccc2)c1	0	0	-	0	0	-
O=C(Nc1ccc(N2CCCCC2)cc1)c1ccccn1	0	0	94	67	0	69
C=CCn1c(C)cc(C(=O)CN2C(=O)NC3(CCCc4ccccc43)C2=O)c1C (configuration not stated)	0	0	0	0	0	-
COc1cc2sc3ccc(-c4ccc(N(C)C)nc4)cc3c(=O)c2cc1OC	0	0	-	0	0	0
Cc1c(N=C2SCC(=O)N2/N=C\c2ccc(Br)cc2)c(=O)n(-c2ccccc2)n1C	0	0	0	0	0	-
O=C(NCCc1ccc(F)cc1)c1cc(=O)c2ccccc2o1	0	0	0	0	0	-
